Compound activity from PubChem.
PostGolgi ctrl = growth of the yeast control strain, post-Golgi counter-screen | efflux-deficient yeast background strain, growth absorbance A615, 16 h | inhibition, % at 10 µM | 98,000 compounds, 5% hits | AID 738
PostGolgi yeast = growth inhibition of a yeast mutant, post-Golgi transport screen. post-Golgi transport phenotypic cell assay. inhibition, % at 10 µM. 98,000 compounds, 0.9% hits. AID 739;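 also: yeast cells grown in 1536-well plates; yeast grown about 18 h at 30C before absorbance read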
BB579 growth dn = yeast BB579 growth reduction in restrictive medium | AID 804 | S. cerevisiae BB579 growth, OD615, 48 h | inhibition, % at 10 µM | 140,000 compounds, 0.51% hits;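 active = inhibition above a set limit, 3 SD over the mean compound inhibition, cut at about 44% in these data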
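System: DeaD yeast strain BB579; buffer or medium: CSMM-D dextrose restrictive medium; technique: OD at 615 nm; schedule: 4 h cell preincubation, 48 h compound exposure, 30 °C humidified; doses: single 10 µM dose; controls: amphotericin B 10 µg/mL, positive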
Yeast life ext = extends the lifespan of yeast; S. cerevisiae growth with nicotinamide, OD615; deaD strain in restrictive glucose medium; inhibition of the nicotinamide effect, % at 10 µM; 130,000 compounds, 0.68% hits;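 active = inhibition above a set limit, placed 3 SD over the median of all compounds, cut at about 26% in these data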;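 also: 0% = nicotinamide-treated wells and 100% = cells grown without nicotinamide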
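Test system – modified budding yeast, DeaD strain · Compound – single dose 10 µM compound, 0.25% DMSO · Times – culture preincubation 4 h, compound exposure 48 h, both 30 °C · Detection – optical density (absorbance) at 615 nm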
The depositor's hits bear a star; . = no result shown. The sample as a whole holds a higher share of hits than the screen did. Rule as the data show it, unless noted: active = inhibition above about 30%; inactive = the rest.

SMILES	PostGolgi ctrl	PostGolgi yeast	BB579 growth dn	Yeast life ext
CC(C)Sc1nc(C(F)(F)F)cc(=O)n1-c1ccccc1	14	13	-71	27
Cn1c(CCNC(=O)c2ccco2)nc2cc(NS(=O)(=O)c3ccc(Cl)cc3)ccc21	2	-6	-79	10
CC(C)(C)n1nnnc1C(c1cccc(C#N)c1)N1CCC(Cc2ccccc2)CC1 (configuration not stated)	43*	-4	-64	0
Cc1cccc(N2CCN(C(=O)c3cc4c(=O)n(C)c5ccccc5c4n3C)CC2)c1C	40*	3	-1	-1
Cc1cc(NS(=O)(=O)c2ccc(NC(=O)c3cc(-c4cccnc4)nc4ccc(Cl)cc34)cc2)no1	35*	-6	-46	-3
CNC(=S)NNC(=O)CCn1nc(C)c(Br)c1C	37*	-13	-49	-12
Cc1c(N2C(=O)/C(=C\c3cccc4ccccc34)SC2=S)c(=O)n(-c2ccccc2)n1C	54*	-2	-41	-6
COC(=O)C1=C(C)NC(=O)CC1c1cc2c(cc1Br)OCO2 (configuration not stated)	4	-6	-31	-9
Cc1ccc(S(=O)(=O)NC(CC(C)C)C(=O)Oc2ccc3c4c(c(=O)oc3c2)CCC4)cc1 (configuration not stated)	16	60*	-28	-28
Cc1csc(=Nc2c(C)n(C)n(-c3ccccc3)c2=O)n1Cc1ccccc1	9	-3	-15	-6
C/C(=N\NC(=O)c1ccccc1[N+](=O)[O-])c1c(O)cc(C)oc1=O	.	.	-9	33*
COc1ccc(N2CCN(C(=O)CCNS(=O)(=O)c3ccc(Br)s3)CC2)cc1	3	84*	-31	-16
COc1ccc(NC(=O)COC(=O)c2c3c(nc4ccccc24)CCCC3)cc1Cl	79*	49*	-63	-10
CC1CCCCN1S(=O)(=O)c1coc(C(N)=O)c1 (configuration not stated)	-3	0	45*	-10
O=C(CSc1ccc2nnc(-c3ccccn3)n2n1)NCc1ccco1	3	1	-62	2
CCN(CC)C(=O)c1cc2sc3ccccc3c2s1	30*	-7	7	-11
Cc1ccc(NC(=O)CN2CCC(NC(=O)Cc3ccccc3)CC2)cc1C	9	5	-47	-17
O=c1c2ccccc2sn1-c1ccccc1	16	5	-7	41*
COc1cc(C)nc(N(Cc2ccccc2)S(=O)(=O)c2ccccc2)n1	33*	-1	-40	-7
Nn1c(SCC(=O)Nc2cccc(F)c2)nnc1C1CCCCC1	5	-12	-72	-6
COc1cccc(OC)c1OCCCOc1ccc([N+](=O)[O-])cc1Cl	.	.	-8	-6
c1ccc2c(c1)ncn2CCCCOc1ccc2c(c1)CCC2	37*	4	-17	-14
CN(Cc1ccccc1)C(NC(=O)c1ccccc1)C(Cl)(Cl)Cl (configuration not stated)	35*	9	-7	-5
Cc1nnnn1CC(=O)Nc1ccccc1[N+](=O)[O-]	.	.	-24	5
Cc1ccccc1Nc1nc(N)nc(COC(=O)CC2CC3CCC2C3)n1 (configuration not stated)	.	.	-42	-5
SMILES	PostGolgi ctrl	PostGolgi yeast	BB579 growth dn	Yeast life ext
Cc1ccc(OCC(O)CN2CCN(Cc3ccc4c(c3)OCO4)CC2)cc1C (configuration not stated)	.	.	-30	7
CCCCOC(=O)C1CCCC(C(=O)OCCCC)N1 (configuration not stated)	2	-1	-19	-3
COC(=O)c1sccc1NC(=O)CSc1ccccc1NS(=O)(=O)c1ccc(Br)cc1	32*	-20	-25	-7
Cn1nc(-c2ccc(Cl)cc2)c2cc(C(=O)N3CCN(c4ccccc4)CC3)sc21	7	-4	-14	-1
CCOC(=O)c1oc2cc(O)ccc2c(=O)c1-c1ccc(OC)cc1	11	-2	-48	-32
CCC(c1c(C)[nH]oc1=O)c1c(C)[nH]oc1=O	15	3	-17	-10
Cc1nn(-c2ccccc2)c2sc(-c3n[nH]c(=S)o3)cc12	26	-1	72*	-23
Cc1nn(Cc2ccc(C(=O)Nc3nc4c(C)cccc4s3)o2)c(C)c1Br	35*	32*	-36	-1
Oc1c(C(Nc2ccccn2)c2cccnc2)cc(Cl)c2cccnc12 (configuration not stated)	.	.	-8	28*
Cc1cc(O)c(-c2cc(C(=O)NCc3ccc4c(c3)OCO4)[nH]n2)cc1C	7	-8	-62	-5
CCCCn1c(SCC(=O)Nc2cccc(OC)c2)nc2ccc(N3CCOCC3)cc2c1=O	11	7	-10	2
COc1ccccc1OC(=O)c1cc(Cl)nc2ccccc12	0	-9	-31	-2
Cc1cc(S(=O)(=O)NC2CCCC2)ccc1F	7	-9	-10	-15
C/C(=N\OCC(=O)NC12CC3CC(CC(C3)C1)C2)c1cc2ccccc2o1	.	.	-9	3
O=[N+]([O-])c1cc(S(=O)(=O)N2CCCC2)ccc1O	.	.	-20	3
CCN1C(=O)N[C@H](c2ccc(Br)cc2)C(C(C)=O)=C1C	.	.	-20	40*
CCN(CC)C(NC(=O)Cc1ccccc1)C(Cl)(Cl)Cl (configuration not stated)	6	5	-27	-13
Cc1ccc(NS(=O)(=O)c2cc(C(=O)N3CCOCC3)ccc2C)cc1	7	48*	-64	-8
CN(C(=O)CSc1nc(-c2ccccc2)cn1N)C(c1ccccc1)c1ccccc1	47*	-12	-34	-7
CC(C)C(c1nnnn1C1CCCC1)N1CCN(C(=O)c2ccco2)CC1 (configuration not stated)	12	3	-9	-6
COc1cc2c(C#N)c(N3CCc4ccccc4C3)nc(N)c2c(N)n1	77*	27	-62	-33
Cc1ccc(C)c(NC(=O)C2CC(O)CN2C(=O)OC(C)(C)C)c1 (configuration not stated)	-4	-6	-9	-1
O=C1NC(c2ccccn2)Nc2sc3c(c21)CCC3 (configuration not stated)	1	6	75*	-8
Cc1cccc(S(=O)(=O)Nc2nc3ccccc3nc2NCc2ccc3c(c2)OCO3)c1	.	.	-6	5
Cn1nc(-c2ccc(Cl)cc2)c2cc(C(=O)N3CCN(c4ccccn4)CC3)sc21	52*	-5	-19	-14
SMILES	PostGolgi ctrl	PostGolgi yeast	BB579 growth dn	Yeast life ext
Cc1cccnc1NCc1ccc(O)c2ncccc12	9	-7	-21	-10
Cn1c(NC(=O)c2ccccc2)c(-c2cccs2)c(=O)c2ccccc21	25	0	-25	2
Cc1sc2nc(C(C)C)nc(SCC(=O)N3CCN(C(=O)c4ccco4)CC3)c2c1C	41*	2	-32	-3
COc1ccc(CCn2c(C(C)C)nc3c(c(=O)c4ccccc4n3C)c2=O)cc1	.	.	-34	27*
C=C(C)CN1C(=O)C(O)(CC(=O)c2ccc3c(c2)OCCO3)c2ccccc21 (configuration not stated)	41*	-10	-17	2
O=C(CSC1=NCCS1)Nc1ccnc2ccccc12	-4	-4	-1	-11
COc1ccc2c(c1)c1nnc(SC)nc1n2C	87*	58*	90*	-12
Clc1ccc(-c2nc3cnccn3c2Nc2ccc3c(c2)OCO3)cc1	38*	-3	0	-7
CCOc1ccc(/C=C/C(=O)c2c(O)c3ccccc3oc2=O)cc1	9	-16	-71	80*
Cc1ccc(OCC(=O)Nc2ccccc2-c2ccccc2)cc1	46*	-5	-1	-32
